According to ChEMBL document CHEMBL4041513, “In silico identification, design and synthesis of novel piperazine-based antiviral agents targeting the hepatitis C virus helicase” (Eur J Med Chem, 2017):

Assays:
[1] = Cytotoxicity against human HuH5.2 cells assessed as reduction in cell viability after 72 hrs by MTS assay; type: cell-based, Huh-5-2
Procedure, shortened: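 Huh 5-2 cells carrying the genotype 1b I389luc-ubi-neo/NS3-3'/5.1 replicon were seeded at 6 500 cells/well in medium without Geneticin one day ahead. Compounds (DMSO stock) were added as 1:5 four-step or 1:2 eight-step dilutions for 72 h at 37 °C.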

Hepatitis C virus = test: Antiviral activity against HCV genotype 1b infected in human HuH5.2 cells with persistent I389luc-ubi-neo/NS3-3'/5.1 replicon after 72 hrs by luciferase reporter gene assay; type: functional, cell-based, Hepacivirus hominis; conditions: Huh-5-2, 72 h
Procedure, shortened: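 Huh 5-2 cells carrying the genotype 1b I389luc-ubi-neo/NS3-3'/5.1 replicon were seeded at 6 500 cells/well in Geneticin-free DMEM/10% FCS and left overnight. Compounds from DMSO stocks were added in a four-step 1-to-5 series for the first screen or an eight-step 1-to-2 series for dose-response curves, then 72 h at 37 °C. Luciferase luminescence after lysis, as % of untreated controls, gave EC50; mean of ≥2 experiments.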

[2] = Inhibition of HCV NS3 helicase DNA unwinding activity using fluorescent DNA substrate by molecular beacon assay; parameters: species or system Hepacivirus hominis
Procedure, shortened: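 Molecular beacon unwinding reaction: 25 mM MOPS pH 6.5, 1.25 mM MgCl2, 5% DMSO, 5 µg/ml BSA, 0.01% Tween20, 0.05 mM DTT, 5 nM fluorescent DNA substrate, 12.5 nM NS3h, 1 mM ATP. Duplicate two-fold dilutions spanned 1 mM to 0.78 µM. Data normalised to no-inhibitor and no-enzyme controls; IC50 from variable-slope Hill fit.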

[3] = Selectivity index, ratio of CC50 for human HuH5.2 cells to EC50 for HCV genotype 1b infected in human HuH5.2 cells with persistent I389luc-ubi-neo/NS3-3'/5.1 replicon

Q: Which CC50 at 72 h [1] does the source give for COc1ccc(OC)c(S(=O)(=O)NCCC(=O)N2CCN(C(=O)CCNS(=O)(=O)c3cc(OC)ccc3OC)CC2)c1 here?
A: > 79.5 µM

Q: And the EC50 (Hepatitis C virus)?
A: > 79.5 µM

Q: With O=S(=O)(NCCCN1CCN(CCCNS(=O)(=O)c2cccc3ccccc23)CC1)c1cccc2ccccc12 as the compound, how does the CC50 at 72 h [1] read?
A: > 172 µM

Q: And the IC50 [2]?
A: > 1000 µM

Q: What about the EC50 (Hepatitis C virus) of the same compound?
A: > 172 µM

Q: What about the EC90 (Hepatitis C virus) of the same compound?
A: > 172 µM

Q: With CC(=O)c1ccc(NC(=O)CSc2nnc(NC(=O)CCc3ccccc3)s2)cc1 as the compound, how does the CC50 at 72 h [1] read?
A: > 113 µM

Q: And the EC50 (Hepatitis C virus)?
A: > 113 µM

Q: What about the EC90 (Hepatitis C virus) of the same compound?
A: > 113 µM

Q: What does the source list for COc1ccc(S(=O)(=O)NCCN2CCN(CCNS(=O)(=O)c3ccc(OC)cc3)CC2)cc1?
A: CC50 at 72 h [1]: > 97.5 µM; EC50 (Hepatitis C virus): > 97.5 µM; EC90 (Hepatitis C virus): > 97.5 µM

Q: Which results are given for Cc1ccc(S(=O)(=O)NCCCN2CCN(C(=O)CCNS(=O)(=O)c3ccc(C)cc3)CC2)cc1?
A: Ratio CC50/EC50 [3]: >3; CC50 at 72 h [1]: > 191 µM; EC50 (Hepatitis C virus): 64.3 µM; EC90 (Hepatitis C virus): 173 µM

Q: With O=S(=O)(NCCNc1ccc(NCCNS(=O)(=O)c2ccc(Cl)cc2)cc1)c1ccc(Cl)cc1 as the compound, how does the “Ratio CC50/EC50” value [3] read?
A: 1.8

Q: What about the CC50 at 72 h [1] of the same compound?
A: 22 µM

Q: What about the EC50 (Hepatitis C virus) of the same compound?
A: 12.1 µM

Q: For O=S(=O)(NCCCN1CCN(CCCNS(=O)(=O)c2ccc(C(F)(F)F)cc2)CC1)c1ccccc1, which “Ratio CC50/EC50” value [3] is on record?
A: 5.8

Q: What about the CC50 at 72 h [1] of the same compound?
A: 70.8 µM

Q: And the EC50 (Hepatitis C virus)?
A: 12.1 µM

Q: For CC(C)(C)c1ccc(C(=O)Oc2ccc3c(-c4ccccc4C(=O)O)c4ccc(=O)cc-4oc3c2)cc1, which CC50 at 72 h [1] is on record?
A: > 102 µM

Q: And the EC50 (Hepatitis C virus)?
A: > 102 µM

Q: What about the EC90 (Hepatitis C virus) of the same compound?
A: > 102 µM

Q: For Cc1ccc(S(=O)(=O)NCCCN2CCN(CCCNS(=O)(=O)c3ccccc3)CC2)cc1, which “Ratio CC50/EC50” value [3] is on record?
A: 5.3

Q: And the CC50 at 72 h [1]?
A: 138 µM

Q: And the EC50 (Hepatitis C virus)?
A: 26.3 µM

Q: With O=S(=O)(NCCCN1CCN(CCNS(=O)(=O)c2ccc(Cl)cc2)CC1)c1ccc(Cl)cc1 as the compound, how does the “Ratio CC50/EC50” value [3] read?
A: 4.9

Q: What about the CC50 at 72 h [1] of the same compound?
A: 32.3 µM

Q: And the EC50 (Hepatitis C virus)?
A: 6.59 µM

Q: Which results are given for O=C1N/C(=N/N=C/c2ccccc2O)SC1Cc1ccc(Br)cc1 (stereo not given)?
A: Ratio CC50/EC50 [3]: 1.5; CC50 at 72 h [1]: 15.7 µM; EC50 (Hepatitis C virus): 10.4 µM

Q: With O=S(=O)(NCCCN1CCN(CCCNS(=O)(=O)c2ccc(C(F)(F)F)cc2)CC1)c1ccc(Cl)cc1 as the compound, how does the “Ratio CC50/EC50” value [3] read?
A: 6.3

Q: What about the CC50 at 72 h [1] of the same compound?
A: 63.7 µM

Q: What about the EC50 (Hepatitis C virus) of the same compound?
A: 10.1 µM

Q: What about the EC90 (Hepatitis C virus) of the same compound?
A: 33.5 µM

Q: With CC(C)Oc1ccc(/C=N/N=C2/NC(=O)C(CC(=O)O)S2)cc1 (stereo not given) as the compound, how does the “Ratio CC50/EC50” value [3] read?
A: >1.1

Q: And the CC50 at 72 h [1]?
A: > 149 µM

Q: What about the EC50 (Hepatitis C virus) of the same compound?
A: 127 µM

Q: For COc1ccc(OC)c(S(=O)(=O)NCCN2CCN(CCNS(=O)(=O)c3cc(OC)ccc3OC)CC2)c1, which CC50 at 72 h [1] is on record?
A: > 87.3 µM

Q: And the EC50 (Hepatitis C virus)?
A: > 87.3 µM

Q: Which “Ratio CC50/EC50” value [3] does the source give for Cc1ccc2nc(N3C(=O)C(O)=C(C(=O)c4cc5ccccc5o4)C3c3cccc(O)c3)sc2c1 (stereo not given) here?
A: >2.8

Q: And the CC50 at 72 h [1]?
A: > 104 µM

Q: What about the EC50 (Hepatitis C virus) of the same compound?
A: 35.8 µM

Q: With Cc1ccc(S(=O)(=O)NCCN2CCN(CCNS(=O)(=O)c3ccc(C)cc3)CC2)cc1 as the compound, how does the CC50 at 72 h [1] read?
A: > 104 µM

Q: What about the EC50 (Hepatitis C virus) of the same compound?
A: > 104 µM

Q: What about the EC90 (Hepatitis C virus) of the same compound?
A: > 104 µM

Q: Which CC50 at 72 h [1] does the source give for COc1ccc(S(=O)(=O)NCCC(=O)N2CCN(C(=O)CCNS(=O)(=O)c3ccc(OC)cc3)CC2)cc1 here?
A: > 87.9 µM

Q: With Cc1ccc(S(=O)(=O)NCCCN2CCN(CCCNS(=O)(=O)c3ccc(-c4ccccc4)cc3)CC2)cc1 as the compound, how does the “Ratio CC50/EC50” value [3] read?
A: 3.3

Q: What about the CC50 at 72 h [1] of the same compound?
A: 6.55 µM

Q: And the EC50 (Hepatitis C virus)?
A: 1.98 µM

Q: Which CC50 at 72 h [1] does the source give for O=S(=O)(NCCCN1CCN(CCCNS(=O)(=O)c2cccnc2)CC1)c1cccnc1 here?
A: > 207 µM

Q: What about the EC50 (Hepatitis C virus) of the same compound?
A: > 207 µM

Q: What about the EC90 (Hepatitis C virus) of the same compound?
A: > 207 µM

Q: For O=C(O)c1ccc(S(=O)(=O)NCCCN2CCN(CCCNS(=O)(=O)c3ccc(C(=O)O)cc3)CC2)cc1, which CC50 at 72 h [1] is on record?
A: > 176 µM

Q: What about the IC50 [2] of the same compound?
A: > 1000 µM

Q: And the EC50 (Hepatitis C virus)?
A: > 176 µM

Q: Which results are given for O=S(=O)(NCCCN1CCN(CCCNS(=O)(=O)c2ccc(Cl)cc2)CC1)c1ccccc1?
A: Ratio CC50/EC50 [3]: 4.1; CC50 at 72 h [1]: 81.5 µM; EC50 (Hepatitis C virus): 19.9 µM; EC90 (Hepatitis C virus): > 64 µM

Q: Which results are given for Cc1ccc(S(=O)(=O)NCCCN2CCN(CCCNS(=O)(=O)c3ccc(Cl)cc3)CC2)cc1?
A: Ratio CC50/EC50 [3]: 4.9; CC50 at 72 h [1]: 48.8 µM; EC50 (Hepatitis C virus): 9.93 µM; EC90 (Hepatitis C virus): 36 µM

Q: With COc1ccc(S(=O)(=O)NCCC(=O)N2CCN(C(=O)CCNS(=O)(=O)c3ccc(OC)c(OC)c3)CC2)cc1OC as the compound, how does the CC50 at 72 h [1] read?
A: > 159 µM

Q: What about the EC50 (Hepatitis C virus) of the same compound?
A: > 159 µM

Q: What about the EC90 (Hepatitis C virus) of the same compound?
A: > 159 µM

Q: Which “Ratio CC50/EC50” value [3] does the source give for O=[N+]([O-])c1ccc(S(=O)(=O)NCCCN2CCN(CCCNS(=O)(=O)c3ccc([N+](=O)[O-])cc3)CC2)cc1 here?
A: 4.4

Q: And the CC50 at 72 h [1]?
A: 77.4 µM

Q: What about the EC50 (Hepatitis C virus) of the same compound?
A: 18.1 µM

Q: What about the EC90 (Hepatitis C virus) of the same compound?
A: 61.1 µM

Q: Which results are given for O=C(CCNS(=O)(=O)c1ccccc1)N1CCN(CCCNS(=O)(=O)c2ccccc2)CC1?
A: CC50 at 72 h [1]: > 202 µM; EC50 (Hepatitis C virus): > 202 µM; EC90 (Hepatitis C virus): > 202 µM

Q: For COc1ccc(C(=O)C2=C(O)C(=O)N(c3cnoc3C)C2c2ccc(C(C)(C)C)cc2)cc1OC (stereo not given), which “Ratio CC50/EC50” value [3] is on record?
A: >1.8

Q: What about the CC50 at 72 h [1] of the same compound?
A: > 105 µM

Q: What about the EC50 (Hepatitis C virus) of the same compound?
A: 57.2 µM
